Results published in article PMC10786304 (Proceedings of the National Academy of Sciences of the …, 2024).
In brackets after ≈: the same amount, converted by molar mass.

How the values were obtained:
[1] = tested on: 2593-resistant spontaneous Mab mutants (Mab ATCC 19977); experiment: Selection and MIC testing of 2593-resistant spontaneous Mab mutants; format: cell-based, Mycobacterium abscessus; conditions: cross-resistance test
[2] = tested on: M. abscessus ATCC 19977 ∆3508c ∆2780c; experiment: MIC, double deletion mutant ∆whiB7 ∆tetV; format: cell-based, Mycobacterium abscessus; conditions: ∆tetV MIC divided by ∆whiB7 ∆tetV MIC
[3] = tested on: M. abscessus ATCC 19977 ∆2780c (∆tetV); experiment: MIC, isogenic deletion mutant ∆tetV; format: cell-based, Mycobacterium abscessus; conditions: for WT/∆2780c ratio: WT MIC divided by ∆tetV MIC
[4] = tested on: M. abscessus ATCC 19977 ∆2780c (∆tetV); conditions: ref [7], [17]; cited from earlier work
M. abscessus ATCC 19977 = experiment: microbe, parasite or virus in culture; format: cell-based, Mycobacterium abscessus; conditions: Mycobacteroides abscessus, ATCC19977, 120 h, read-out: MIC M. abs
[5] = tested on: purified M. smegmatis ATCC 19420 ribosomes; experiment: Mycobacterial cell-free translation inhibition assay; format: biochemical, Mycobacterium smegmatis; conditions: read-out: IC50 M. smg ribo
Mab ATCC 19977 = experiment: Whole-cell accumulation assay; format: cell-based, Mycobacterium abscessus; conditions: 100 µM compound, 30 min; mean ± SD
In short: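 Mab grown in MHB2 + 0.05% tyloxapol (37 °C, shaking) to OD600 0.5–0.6 was washed in PBS with 0.05% Tween-80 and 5% glucose. The concentrated suspension was incubated with 100 µM compound (1% DMSO) for 30 min at 37 °C, then washed three times; an aliquot was taken for CFU. Pellets were lysed and filtered supernatant quantified by LC-MS/MS. A = C×V/CFU, normalized to 10^10 CFU. Biological triplicate, mean and SD; ANOVA with Dunnett versus SPC.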

[6] = tested on: M. abscessus ATCC 19977 ∆3508c (∆whiB7); experiment: MIC, isogenic deletion mutant ∆whiB7; format: cell-based, Mycobacterium abscessus; conditions: versus wild type

Row | Compound | susceptibility of 2593-resistant mutants [1] | ∆2780c/∆3508c ∆2780c ratio [2] | WT/∆2780c ratio [3] | increase in SPC susceptibility of Mab Δ2780c deletion mutants [4] [fold] | MIC (M. abscessus ATCC 19977) [µg/mL] | IC50 [5] [nM] | whole-cell accumulation (Mab ATCC 19977) [nM/10^10 CFU] | increase in susceptibility in the ΔtetV strain ([3]; versus wild type) [fold] | increase in susceptibility against the ΔwhiB7 strain [6]
1 | NCC[C@H](O)C(=O)N[C@@H]1C[C@H](N)[C@@H](O[C@H]2O[C@H](CN)[C@@H](O)[C@H](O)[C@H]2O)[C@H](O)[C@H]1O[C@H]1O[C@H](CO)[C@@H](O)[C@H](N)[C@H]1O [AMK, amikacin] | remained susceptible | 8 | 1 |  |  |  |  |  | 
2 | CN[C@@H]1[C@H](O)[C@H](NC)[C@H]2O[C@@]3(O)C(=O)C[C@@H](C)O[C@H]3O[C@@H]2[C@H]1O [SPC, spectinomycin] |  | 1 | 64 | > 100 | 256 (≈ 770 µM) | 800 ± 210 | 38.2 ± 9.0 | 64 | eightfold
